Data as given in ChEMBL document CHEMBL1133089 (J Med Chem, 2000).

Tests used:
[1] = molecular target: T1, Neuronal acetylcholine receptor subunit alpha-7 (Rattus norvegicus, UniProt Q05941); experiment: Binding affinity in rat hippocampi against Nicotinic acetylcholine receptor alpha7; assay type: tissue-based, Hippocampus
Summary of the method: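 Incubated with 5 nM [¹²⁵I]α-bungarotoxin and 1 mg/mL BSA for 2 h at 21 °C. Collected on GF/C filters pretreated with 1% BSA/0.01% PEI. IC50 from six concentrations in triplicate.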

[2] = molecular target: Neuronal acetylcholine receptor; alpha4/beta2 (Rattus norvegicus, UniProt P09483+P12390); experiment: Binding affinity in rat forebrain against Nicotinic acetylcholine receptor alpha4-beta2
Chain of Neuronal acetylcholine receptor; alpha4/beta2 (P09483 whole entry): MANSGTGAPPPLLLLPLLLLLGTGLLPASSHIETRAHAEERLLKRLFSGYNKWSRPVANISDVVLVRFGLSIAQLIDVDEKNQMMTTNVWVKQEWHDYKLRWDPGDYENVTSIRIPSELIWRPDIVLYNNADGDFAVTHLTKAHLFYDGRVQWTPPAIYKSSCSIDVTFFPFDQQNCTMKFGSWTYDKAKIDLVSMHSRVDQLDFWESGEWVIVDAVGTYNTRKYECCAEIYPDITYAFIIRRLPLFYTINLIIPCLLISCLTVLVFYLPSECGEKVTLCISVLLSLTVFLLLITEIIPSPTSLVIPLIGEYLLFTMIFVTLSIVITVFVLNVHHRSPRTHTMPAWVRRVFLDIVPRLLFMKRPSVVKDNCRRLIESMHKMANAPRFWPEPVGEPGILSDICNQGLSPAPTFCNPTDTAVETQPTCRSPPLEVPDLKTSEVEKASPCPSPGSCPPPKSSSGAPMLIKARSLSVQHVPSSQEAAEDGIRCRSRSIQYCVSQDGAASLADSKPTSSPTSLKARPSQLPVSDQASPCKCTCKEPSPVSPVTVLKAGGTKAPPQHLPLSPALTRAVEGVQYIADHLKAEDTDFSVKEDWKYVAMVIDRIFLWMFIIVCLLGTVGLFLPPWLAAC
Chain of Neuronal acetylcholine receptor; alpha4/beta2 (P12390 whole entry): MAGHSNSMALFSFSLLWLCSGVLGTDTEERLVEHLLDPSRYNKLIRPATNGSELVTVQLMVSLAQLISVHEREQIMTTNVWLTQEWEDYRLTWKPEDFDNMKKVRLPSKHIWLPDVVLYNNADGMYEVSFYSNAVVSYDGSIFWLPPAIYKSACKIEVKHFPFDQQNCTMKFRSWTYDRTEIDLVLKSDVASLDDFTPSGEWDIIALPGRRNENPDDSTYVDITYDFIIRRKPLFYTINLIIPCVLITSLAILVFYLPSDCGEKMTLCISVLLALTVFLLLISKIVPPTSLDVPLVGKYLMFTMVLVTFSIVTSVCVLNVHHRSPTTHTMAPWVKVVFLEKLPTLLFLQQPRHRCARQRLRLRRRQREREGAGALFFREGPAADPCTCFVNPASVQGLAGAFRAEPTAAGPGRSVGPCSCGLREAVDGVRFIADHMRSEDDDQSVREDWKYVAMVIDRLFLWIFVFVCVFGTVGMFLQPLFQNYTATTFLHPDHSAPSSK
Summary of the method: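 Captured on GF/B filters treated with 0.01% PEI and counted by scintillation. Nonspecific binding taken with 100 µM carbachol. IC50 fitted from five concentrations run in triplicate.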

[3] = molecular target: T1, Neuronal acetylcholine receptor subunit alpha-7; experiment: Potency was determined by measuring current activation in Xenopus oocytes expressing rat alpha-7 nAChRs; assay type: cell-based, Oocyte
Summary of the method: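 Xenopus oocytes injected with cRNA for rat α7 nAChR and recorded 3-10 days after injection. Read-out is evoked current activation. Intrinsic activity scaled in each oocyte to the current elicited by 3 mM acetylcholine, set as 100%.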

T1 sequence (Q05941 whole entry): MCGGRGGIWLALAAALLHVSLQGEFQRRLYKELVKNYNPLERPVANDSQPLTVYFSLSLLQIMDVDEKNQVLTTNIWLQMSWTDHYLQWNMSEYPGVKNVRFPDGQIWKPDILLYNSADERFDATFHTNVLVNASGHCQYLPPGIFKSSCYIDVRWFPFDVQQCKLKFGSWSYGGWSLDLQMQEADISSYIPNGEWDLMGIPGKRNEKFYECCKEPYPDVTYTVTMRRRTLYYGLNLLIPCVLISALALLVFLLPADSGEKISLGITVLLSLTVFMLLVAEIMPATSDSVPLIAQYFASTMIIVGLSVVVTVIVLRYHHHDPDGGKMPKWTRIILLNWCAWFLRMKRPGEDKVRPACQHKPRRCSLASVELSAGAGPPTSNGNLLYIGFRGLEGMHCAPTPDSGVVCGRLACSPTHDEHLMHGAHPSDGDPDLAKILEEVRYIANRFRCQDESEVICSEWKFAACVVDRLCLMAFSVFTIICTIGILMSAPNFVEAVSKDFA

Row | SMILES | Ki [1] [µM] | Ki [2] [nM] | EC50 [3] [mM]
1 | CCN1CC2(CN3CCC2CC3)OC1=O (configuration not stated) | 0.69 | 170 | –
2 | O=C1CC2(CN1)CN1CCC2CC1 (configuration not stated) | 4 | – | –
3 | O=C1NCC2(CN3CCC2CC3)N1 (configuration not stated) | > 13 | – | –
4 | O=C1NC2(CO1)CN1CCC2CC1 (configuration not stated) | > 4.3 | – | –
5 | O=C1NCC2(CN3CCC2CC3)O1 (single isomer, unassigned; (-)) | – | – | 21
6 | CN1C(=O)NCC12CN1CCC2CC1 (configuration not stated) | > 13 | – | –
